Activity calls are given as the source filed them. The calls are words filed in the database; no cut-off is given here.

Usually inhibition in vivo stands for how much of the control response was suppressed. The IC50 is the concentration needed to halve the response being measured. Lower therefore signals greater potency.

Experiment [1] relates to Mus musculus. In words: Antiinflammatory activity against dimethylbenzene-induced ear edema mouse model assessed as inhibition of ear edema at 30 mg/kg, ip pretreated with compounds followed by dimethylbenzene challenge relative to control. The experiment is classed as functional. In a few lines:
(§1)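 Intraperitoneal dosing (test agents 30 mg/kg, reference 3 mg/kg) given before topical dimethylbenzene to mouse ear. Ear inflammation was measured by weight (mg), and inhibition was expressed as percent versus control at 60 min.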

The test system of experiment [2] is Mus musculus. In words: Antidepressant activity in mouse assessed as immobility time at 30 mg/kg, ip by forced swimming test (reference value: 172.3 +/- 9.67 sec). The experiment is classed as functional.
Experiment [3] has as its system Mus musculus. In words: Antidepressant activity in mouse assessed as reduction in duration of immobility at 30 mg/kg, ip relative to control. The experiment is classed as functional.
In experiment [4] the test system is Mus musculus. In words: Antidepressant activity in mouse assessed as change in norepinephrine level at 30 mg/kg, ip. It counts as functional, organism-based. In a few lines:
(§2)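 Mice under stress treated intraperitoneally (30 mg/kg), alongside normal-vehicle and stress-vehicle groups; serotonin, norepinephrine and dopamine levels measured; n = 8 per group; values as mean ± SEM; significance tested against stress vehicle and normal vehicle.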

Experiment [5] deals with Mus musculus. Nature of the experiment: Antidepressant activity in mouse assessed as change in dopamine level at 30 mg/kg, ip. The experiment is classed as functional, organism-based. In a few lines: as §2
The target in experiment [6] is T1, Prostaglandin G/H synthase 1 (Ovis aries, UniProt P05979).
T1 sequence (P05979 whole entry): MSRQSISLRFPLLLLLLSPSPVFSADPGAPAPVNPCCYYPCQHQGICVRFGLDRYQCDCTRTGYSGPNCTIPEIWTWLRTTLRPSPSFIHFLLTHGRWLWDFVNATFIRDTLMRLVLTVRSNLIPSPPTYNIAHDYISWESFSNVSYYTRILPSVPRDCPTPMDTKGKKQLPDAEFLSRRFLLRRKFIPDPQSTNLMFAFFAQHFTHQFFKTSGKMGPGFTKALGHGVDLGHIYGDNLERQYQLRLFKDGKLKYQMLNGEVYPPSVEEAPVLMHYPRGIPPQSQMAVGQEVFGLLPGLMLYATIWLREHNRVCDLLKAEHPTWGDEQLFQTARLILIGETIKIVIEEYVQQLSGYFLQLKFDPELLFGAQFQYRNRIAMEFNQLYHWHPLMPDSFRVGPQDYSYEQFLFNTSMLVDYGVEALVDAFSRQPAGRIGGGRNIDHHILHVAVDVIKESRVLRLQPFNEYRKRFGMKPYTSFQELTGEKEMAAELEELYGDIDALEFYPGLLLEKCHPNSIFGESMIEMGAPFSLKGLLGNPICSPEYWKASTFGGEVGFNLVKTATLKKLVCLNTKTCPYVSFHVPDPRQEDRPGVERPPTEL
Nature of the experiment: Inhibition of ovine COX1 by ELISA. The procedure, abridged:
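Ovine COX-1 inhibition followed through enzyme peroxidase activity with a colorimetric enzyme immunoassay kit; IC50 values determined; mean and SD of three measurements.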
On the technique in general: In an ELISA, binding on a coated surface is turned into a signal by an enzyme label.

In experiment [7] the test system is Mus musculus. Nature of the experiment: Antidepressant activity in mouse assessed as increase in serotonin level at 30 mg/kg, ip. It counts as functional, organism-based. In a few lines:
as §2

For experiment [8], the system named is Mus musculus. Nature of the experiment: Antiinflammatory activity against dimethylbenzene-induced ear edema mouse model assessed as inhibition of ear edema at 3 mg/kg, ip pretreated with compounds followed by dimethylbenzene challenge relative to control. It counts as functional. In a few lines:
as §1

Experiment [9] has as its system Mus musculus. In words: Analgesic activity in mouse assessed as inhibition of acetic acid-induced writhing at 3 mg/kg, ip relative to control. The experiment is classed as functional. (An intraperitoneal irritant provokes the stretching counted in writhing tests.)
The subject of experiment [10] is Mus musculus. Nature of the experiment: Antidepressant activity in mouse assessed as change in dopamine level at 3 mg/kg, ip. It counts as functional, organism-based.
Experiment [11] relates to Mus musculus. In words: Antidepressant activity in mouse assessed as immobility time at 3 mg/kg, ip by forced swimming test (reference value: 172.3 +/- 9.67 sec). It counts as functional.
Experiment [12] deals with Mus musculus. Nature of the experiment: Antidepressant activity in mouse assessed as reduction in duration of immobility at 3 mg/kg, ip relative to control. The experiment is classed as functional.
For experiment [13], the system named is Mus musculus. Nature of the experiment: Antidepressant activity in mouse assessed as increase in serotonin level at 3 mg/kg, ip. It counts as functional, organism-based.
Experiment [14] concerns Mus musculus. In words: Antidepressant activity in mouse assessed as change in norepinephrine level at 3 mg/kg, ip. It counts as functional, organism-based.

As to `Cc1ccc(/C=C/C(=O)c2c(C)nc3ccccc3c2-c2ccccc2)cc1`, the inhibition in vivo at 30 mg/kg in the experiment on Mus musculus [1] stood at 61.3%. Besides, in the experiment with Mus musculus [2], the Time is reported as 63 s.
Regarding `COc1ccc(/C=C/C(=O)c2c(C)nc3ccccc3c2-c2ccccc2)cc1O`, in the experiment on Mus musculus [1], the inhibition in vivo at 30 mg/kg worked out at 65.5%. Besides, the Time in the experiment on Mus musculus [2] is on record as 52.3 s.
Consider `Cc1nc2ccccc2c(-c2ccccc2)c1C(=O)/C=C/c1ccc([N+](=O)[O-])cc1`, for which the inhibition in vivo at 30 mg/kg in the experiment with Mus musculus [1] worked out at 42.9%; in the experiment with Mus musculus [3], 72.8%. In addition, the Time in the experiment on Mus musculus [2] worked out at 46.8 s.
As to `Cc1nc2ccccc2c(-c2ccccc2)c1C(=O)/C=C/c1ccc(O)cc1`, in the experiment with Mus musculus [1], the inhibition in vivo at 30 mg/kg turned out to be 78.8%. The Time in the experiment on Mus musculus [2] is recorded as 79.3 s.
On to `Cc1nc2ccccc2c(-c2ccccc2)c1C(=O)/C=C/c1cccc(Br)c1`, for which the inhibition in vivo at 30 mg/kg with Mus musculus [1] was determined as 72.9%; in the experiment with Mus musculus [3], 92%. Also, in the experiment with Mus musculus [2], the Time was 13.8 s.
`Cc1nc2ccccc2c(-c2ccccc2)c1C(=O)/C=C/c1ccc(N(C)C)cc1`: the inhibition in vivo at 30 mg/kg in the experiment with Mus musculus [1] came out at 69.7%. Besides, the Time in the experiment with Mus musculus [2] is listed as 47.5 s.
On to `Cc1nc2ccccc2c(-c2ccccc2)c1C(=O)/C=C/c1ccccc1Br`, for which the inhibition in vivo at 30 mg/kg with Mus musculus [1] was 55%. For the same compound, the Time with Mus musculus [2] came to 60.3 s.
For `Cc1nc2ccccc2c(-c2ccccc2)c1C(=O)/C=C/c1cccc(O)c1`, the inhibition in vivo at 30 mg/kg was found to be 65.2% in the experiment with Mus musculus [1] and 80% in the experiment on Mus musculus [3]. In the experiment with Mus musculus [2], the Time is 32.8 s.
Consider `Cc1nc2ccccc2c(-c2ccccc2)c1C(=O)/C=C/c1ccc(F)cc1F`, for which the inhibition in vivo at 30 mg/kg in the experiment on Mus musculus [1] was found to be 65.8%. Besides, the Time with Mus musculus [2] is on record as 51.5 s.
Regarding `COc1cccc(/C=C/C(=O)c2c(C)nc3ccccc3c2-c2ccccc2)c1`, the inhibition in vivo at 30 mg/kg with Mus musculus [1] stood at 74.6%. Moreover, the Time in the experiment with Mus musculus [2] came out at 48.5 s.
The matching figures for `Cc1nc2ccccc2c(-c2ccccc2)c1C(=O)/C=C/c1ccccc1Cl`: 73.2% and 136.3 s.
For the compound `Cc1cccc(/C=C/C(=O)c2c(C)nc3ccccc3c2-c2ccccc2)c1`, the inhibition in vivo at 30 mg/kg with Mus musculus [1] came to 67.1%. The Time in the experiment on Mus musculus [2] turned out to be 57.5 s.
With `COc1ccccc1/C=C/C(=O)c1c(C)nc2ccccc2c1-c1ccccc1`, the inhibition in vivo at 30 mg/kg with Mus musculus [1] amounted to 62.1%. In addition, the Time with Mus musculus [2] is 109.3 s.
Take `Cc1nc2ccccc2c(-c2ccccc2)c1C(=O)/C=C/c1cccc(F)c1`: the inhibition in vivo at 30 mg/kg in the experiment on Mus musculus [1] stood at 69.2%; with Mus musculus [3], 77.8%. In addition, the Time with Mus musculus [2] is reported as 38.3 s.
`Cc1nc2ccccc2c(-c2ccccc2)c1C(=O)/C=C/c1c(Cl)cccc1Cl`: in the experiment on Mus musculus [1], the inhibition in vivo at 30 mg/kg was determined as 46.7%. Also, the Time in the experiment on Mus musculus [2] worked out at 52 s.
On to `Cc1nc2ccccc2c(-c2ccccc2)c1C(=O)/C=C/c1ccccc1F`, for which the inhibition in vivo at 30 mg/kg in the experiment with Mus musculus [1] worked out at 81.2%. Also, the Time with Mus musculus [2] is given as 49.3 s.
For `Cc1nc2ccccc2c(-c2ccccc2)c1C(=O)/C=C/c1ccc(Cl)cc1`, the inhibition in vivo at 30 mg/kg in the experiment on Mus musculus [1] was found to be 85.5%; with Mus musculus [3], 83%. Also, the Time in the experiment with Mus musculus [2] is recorded as 29.3 s.
Turning to `Cc1ccccc1/C=C/C(=O)c1c(C)nc2ccccc2c1-c1ccccc1`, in the experiment on Mus musculus [1], the inhibition in vivo at 30 mg/kg was 70.9%. The Time in the experiment on Mus musculus [2] was determined as 86.3 s.
Take `Cc1nc2ccccc2c(-c2ccccc2)c1C(=O)/C=C/c1ccc(C(C)C)cc1`: the outcome with Mus musculus [4] and with Mus musculus [5] was inactive. The inhibition in vivo at 30 mg/kg turned out to be 76.8% in the experiment on Mus musculus [1] and 86.8% in the experiment with Mus musculus [3]. The compound also yielded an IC50 in experiment [6] of 8.95 µM. In addition, the Time in the experiment on Mus musculus [2] amounted to 22.8 s. Besides, the result in the experiment on Mus musculus [7] was Active.
`COc1ccc2c(c1)c(CC(=O)O)c(C)n2C(=O)c1ccc(Cl)cc1` [INDOMETHACIN]: the inhibition in vivo at 3 mg/kg with Mus musculus [8] was determined as 51.1%; with Mus musculus [9], 78.3%.
Take `CNCCC(Oc1ccc(C(F)(F)F)cc1)c1ccccc1` (stereo unspecified) [FLUOXETINE]: the result with Mus musculus [10] and with Mus musculus [14] was inactive. Also, in the experiment on Mus musculus [11], the Time is 88.1 s. The inhibition in vivo at 3 mg/kg in the experiment with Mus musculus [12] turned out to be 48.9%. For the same compound, the result in the experiment on Mus musculus [13] was Active.
For `Cc1nc2ccccc2c(-c2ccccc2)c1C(=O)/C=C/c1ccc(Br)cc1`, the inhibition in vivo at 30 mg/kg in the experiment with Mus musculus [1] worked out at 74.1%. Also, the Time in the experiment with Mus musculus [2] is given as 75.8 s.
With `Cc1nc2ccccc2c(-c2ccccc2)c1C(=O)/C=C/c1cccc(Cl)c1`, the inhibition in vivo at 30 mg/kg in the experiment with Mus musculus [1] is 53.6%. The Time in the experiment on Mus musculus [2] turned out to be 48.5 s.
`Cc1nc2ccccc2c(-c2ccccc2)c1C(=O)/C=C/c1ccc(F)cc1`: the outcome in the experiment with Mus musculus [4] and with Mus musculus [5] was inactive. Moreover, the inhibition in vivo at 30 mg/kg worked out at 88.3% in the experiment on Mus musculus [1] and 85% with Mus musculus [3]. Further, inhibition in experiment [6] was half-maximal at 10.2 µM (IC50). In the experiment on Mus musculus [2], the Time is 25.8 s. The result in the experiment with Mus musculus [7] was Active.
As to `Cc1nc2ccccc2c(-c2ccccc2)c1C(=O)/C=C/c1ccc(Cl)cc1Cl`, the results for the inhibition in vivo at 30 mg/kg with Mus musculus [1] and with Mus musculus [3] were 81.3% and 81%, respectively. Also, the Time in the experiment on Mus musculus [2] came out at 31.5 s.
On to `COc1ccc(/C=C/C(=O)c2c(C)nc3ccccc3c2-c2ccccc2)cc1`, for which the inhibition in vivo at 30 mg/kg in the experiment with Mus musculus [1] is 66.7%. Further, the Time with Mus musculus [2] was 83.5 s.

(Values after ChEMBL document CHEMBL4619741, “Screening of chalcone analogs with anti-depressant, anti-inflammatory, analgesic, and COX-2-inhibiting effects” (Bioorg Med Chem Lett, 2020).)
